Assay results taken from ChEMBL document CHEMBL3576868 (J Med Chem, 2015).
Positions count from the first letter of the chain named. Calls of active or inactive are those of the source. The rule behind the calls is not given here.

Columns and labels:
[1] = system: T1, Beta-hexosaminidase subunit alpha (Homo sapiens), P06865 [G269S]; experiment: Chaperoning efficacy at HexA alpha G269S mutant in ATSD patient fibroblasts assessed as maximum increase in enzyme activity using MUGS substrate incubated for 1 to 2 hrs by spectrofluorometry relative to control
T1 sequence (whole entry): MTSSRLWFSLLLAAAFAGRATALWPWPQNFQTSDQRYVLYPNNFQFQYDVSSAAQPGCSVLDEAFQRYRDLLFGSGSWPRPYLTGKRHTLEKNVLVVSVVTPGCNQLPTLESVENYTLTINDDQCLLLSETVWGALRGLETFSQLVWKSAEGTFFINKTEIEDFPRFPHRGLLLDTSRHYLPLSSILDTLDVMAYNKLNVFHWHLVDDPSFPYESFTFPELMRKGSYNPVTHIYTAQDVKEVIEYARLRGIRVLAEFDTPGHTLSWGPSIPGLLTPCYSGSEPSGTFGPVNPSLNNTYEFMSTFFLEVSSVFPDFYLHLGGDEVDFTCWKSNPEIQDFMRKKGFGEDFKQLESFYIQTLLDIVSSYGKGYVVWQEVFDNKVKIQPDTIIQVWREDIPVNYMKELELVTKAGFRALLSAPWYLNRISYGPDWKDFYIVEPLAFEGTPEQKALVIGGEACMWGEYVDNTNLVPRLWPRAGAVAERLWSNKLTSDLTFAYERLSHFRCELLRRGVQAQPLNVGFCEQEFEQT
How it was run: (§1)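 G269S-homozygous ATSD patient fibroblasts plated at 70−90% confluence and treated 5 days with serially diluted compound in DMEM/10% FBS, DMSO held at 1%. After PBS washes, cells were lysed in McIlvaine buffer pH 4.5 with 0.4% Triton X-100 and 0.025% HSA at 4 °C for 30 min. Lysate was incubated with MUGS (1.6 mM) at 37 °C for 1−2 h and stopped with 0.1 M MAP pH 10.5. Fluorescence read at Ex 365/Em 450 nm. Activity expressed relative to mock (1% DMSO) cells; triplicates.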

[2] = Toxicity against ATSD patient fibroblasts assessed as reduction in beta-galactosidase activity at; assay type: cell-based; settings: human, fibroblast
[3] = molecular target: T2, Beta-N-acetyl-D-hexosaminidase-A/B (Homo sapiens, UniProt P07686+P06865); experiment: Inhibition of human placental HexA using pNPGlcNAc substrate
T2 sequence (P07686 whole entry): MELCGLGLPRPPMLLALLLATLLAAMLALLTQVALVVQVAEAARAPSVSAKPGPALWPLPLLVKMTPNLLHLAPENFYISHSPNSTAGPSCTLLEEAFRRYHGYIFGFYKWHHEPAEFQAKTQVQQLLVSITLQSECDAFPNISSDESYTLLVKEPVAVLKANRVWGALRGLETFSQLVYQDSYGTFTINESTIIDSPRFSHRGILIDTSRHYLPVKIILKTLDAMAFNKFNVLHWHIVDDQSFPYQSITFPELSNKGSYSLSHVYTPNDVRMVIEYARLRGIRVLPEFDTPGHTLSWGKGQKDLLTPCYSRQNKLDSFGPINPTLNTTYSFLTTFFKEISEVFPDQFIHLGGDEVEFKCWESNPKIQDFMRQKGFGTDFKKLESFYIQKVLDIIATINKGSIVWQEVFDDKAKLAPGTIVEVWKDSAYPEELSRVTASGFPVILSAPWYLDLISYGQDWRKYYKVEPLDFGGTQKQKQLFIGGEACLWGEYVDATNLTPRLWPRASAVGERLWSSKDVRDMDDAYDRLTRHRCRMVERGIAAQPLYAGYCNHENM
T2 sequence (P06865 whole entry): T1 sequence (whole entry) with S269G

[4] = Toxicity against ATSD patient fibroblasts assessed as reduction in beta-galactosidase activity at >400 uM; assay type: cell-based; design: scale not given: the % may be the effect or the level left; settings: human, fibroblast
[5] = system: T1, Beta-hexosaminidase subunit alpha (Homo sapiens), P06865 [G269S]; experiment: Chaperoning efficacy at HexA alpha G269S mutant in ATSD patient fibroblasts assessed as drug level causing maximum increase in enzyme activity using MUGS substrate incubated for 1 to 2 hrs by spectrofluorometry relative to control; how it was run: as §1
[6] = system: T1, Beta-hexosaminidase subunit alpha (Homo sapiens), P06865 [G269S]; experiment: Chaperoning efficacy at HexA alpha G269S mutant in ATSD patient fibroblasts assessed as maximum increase in enzyme activity using MUGS substrate incubated for 1 to 2 hrs by spectrofluorometry relative to pyrimethamine
[7] = molecular target: Beta-hexosaminidase subunit alpha (Homo sapiens, UniProt P06865, G269S); experiment: Inhibition of HexA alpha G269S mutant in ATSD patient fibroblasts using MUG substrate incubated for 1 to 2 hrs at pH 4.5 by spectrofluorometry
[8] = molecular target: T3, Dihydrofolate reductase (Homo sapiens) (UniProt P00374); experiment: Inhibition of human DHFR
T3 sequence (whole entry): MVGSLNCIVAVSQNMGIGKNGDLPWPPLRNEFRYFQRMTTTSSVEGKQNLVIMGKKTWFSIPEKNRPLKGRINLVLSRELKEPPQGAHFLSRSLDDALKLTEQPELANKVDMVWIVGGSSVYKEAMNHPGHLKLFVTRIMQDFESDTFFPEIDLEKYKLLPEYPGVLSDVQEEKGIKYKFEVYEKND

[9] = Toxicity against ATSD patient fibroblasts assessed as reduction in beta-galactosidase activity at >200 uM; assay type: cell-based; settings: human, fibroblast
[10] = molecular target: Signal transducer and activator of transcription 3 (Homo sapiens) (UniProt P40763); experiment: Inhibition of STAT3 phosphorylation at 100 uM
Chain of Signal transducer and activator of transcription 3 (Homo sapiens) (P40763 whole entry): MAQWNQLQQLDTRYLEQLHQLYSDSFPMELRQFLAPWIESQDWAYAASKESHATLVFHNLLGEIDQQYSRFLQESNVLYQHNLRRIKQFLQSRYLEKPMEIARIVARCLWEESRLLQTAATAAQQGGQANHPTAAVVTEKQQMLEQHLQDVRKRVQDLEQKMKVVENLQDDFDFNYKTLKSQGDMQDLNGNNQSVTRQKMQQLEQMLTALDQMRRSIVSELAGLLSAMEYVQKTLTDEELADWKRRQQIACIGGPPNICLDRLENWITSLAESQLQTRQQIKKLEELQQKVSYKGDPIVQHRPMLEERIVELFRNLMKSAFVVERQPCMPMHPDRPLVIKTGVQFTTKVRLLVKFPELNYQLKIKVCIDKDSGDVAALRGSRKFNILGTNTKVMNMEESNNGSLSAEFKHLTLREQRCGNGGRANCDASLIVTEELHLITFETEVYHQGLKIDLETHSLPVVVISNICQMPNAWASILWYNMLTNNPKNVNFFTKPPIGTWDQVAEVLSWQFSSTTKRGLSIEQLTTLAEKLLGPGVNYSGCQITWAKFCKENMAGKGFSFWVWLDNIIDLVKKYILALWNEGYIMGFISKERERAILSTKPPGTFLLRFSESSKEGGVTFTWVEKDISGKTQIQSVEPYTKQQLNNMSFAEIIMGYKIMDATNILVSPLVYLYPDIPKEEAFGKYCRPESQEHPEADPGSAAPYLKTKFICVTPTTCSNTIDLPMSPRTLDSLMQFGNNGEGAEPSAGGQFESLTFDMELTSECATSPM

fold change (FC) [1] | IC50 [3] [µM] | Activity [5] [µM] | Structure (SMILES) | Activity [4] | further results
1.5 |  |  | CCCc1nc(N)nc(N)c1-c1ccc(Cl)cc1 |  | 
2.2 |  | 30 | CCc1nc(N)nc(N)c1-c1ccc(C(F)(F)F)cc1 | > 60% | Activity [2]: Toxic
2.3 | 43 | 100 | CCc1nc(N)nc(N)c1-c1ccccc1C | > 60% | Activity [6]: 30%
 | > 400 |  | CCc1nc(N)ncc1-c1ccc(Cl)cc1 |  | 
 | > 410 |  | CC(C)c1nc(N)nc(N)c1-c1ccc(Cl)cc1 |  | 
2.7 |  |  | CCc1nc(N)nc(N)c1-c1ccccc1 | Non-toxic | IC50 [7]: 27 µM; Activity [6]: 30%; inhibition [8]: Active; Activity [9]: Toxic
2.1 |  | 30 | CCc1nc(N)nc(N)c1-c1ccc(Cl)cc1 [PYRIMETHAMINE] | > 60% | Activity [2]: Toxic; inhibition [8]: Active; inhibition [10]: Active
 | > 2100 |  | CCc1nc(N)[nH]c(=O)c1-c1ccc(Cl)cc1 |  | 
2.9 |  | 100 | CCc1nc(N)nc(N)c1-c1cccc(C)c1 | > 60% | Activity [6]: 30%
2.5 |  | 100 | CCc1nc(N)nc(N)c1-c1cc(C)cc(C)c1 | > 60% | Activity [6]: 30%
 | > 400 |  | CCc1nc(N)ncc1-c1ccc(C(F)(F)F)cc1 |  | 
 | 180 |  | NCc1nc(N)nc(N)c1-c1ccc(Cl)cc1 |  | 
 | > 1400 |  | CCCCc1nc(N)nc(N)c1-c1ccc(Cl)cc1 |  | 
 | > 560 |  | Cc1nc(N)nc(N)c1-c1ccc(Cl)cc1 |  | 
 | > 940 |  | CCc1ncncc1-c1ccc(C(F)(F)F)cc1 |  | 

Structure (SMILES) | fold change (FC) [1] | IC50 [3] [µM] | Activity [5] [µM] | Activity [4] | further results
CCc1nc(N)nc(N)c1-c1ccc(OC)cc1 | 2 | 18 | 30 | > 60% | Activity [2]: Toxic
CCc1nc(N)nc(N)c1-c1ccc(C)cc1 | 1.7 | 40 | 30 | > 60% | Activity [2]: Toxic
